The test system of test [1] is Mus musculus. The experiment in a line: Compound was evaluated for in vivo for % glucose normalization in mice at a concentration of 10 mg/kg. The class given is functional. Put shortly: (§1)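 Six- to eight-week-old C57BL/6J-ob/ob mice, acclimated 1 week, bled retroorbitally before treatment. Oral gavage once daily for four days in 0.25% (w/v) methylcellulose in water, unadjusted pH. Bled again 24 h after the fourth dose. Plasma glucose read by hexokinase UV method. Expressed as % normalization: vehicle = 0%, ciglitazone 50 mg/kg = 100%.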

The subject of test [2] is 3T3-L1. As to the kind of experiment: In vitro fold stimulation of glucose transporter protein in 3T3-L1 adipocytes at a concentration of 30 uM. Type of test: functional, Mus musculus. A digest of the protocol:
(§2)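 Differentiated 3T3-L1 adipocytes (days 7–11 after start of differentiation) exposed to compound in DMEM + 10% FBS, 0.1% DMSO final, medium renewed with fresh drug after 24 h, total 48 h. Triton X-100/EDTA/DTT extracts dot-blotted, probed with affinity-purified rabbit anti-GLUT1 (0.5 μg/mL) then 125I goat anti-rabbit IgG, gamma-counted; transporter quantified against basal-extract standard curve, fold over DMSO control.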

A short description of test [3]: In vitro stimulation of 2-Deoxyglucose uptake in L6 myocytes from rat skeletal myoblasts at a concentration of 30 uM. Type of test: functional. A digest of the protocol:
(§3)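 Rat L6 myoblasts grown 14 days in MEMalpha + 2% FBS to fuse into myocytes, then serum-depleted 5 h. Uptake of 0.1 mM [1-14C]2-deoxyglucose in Dulbecco's PBS (+Ca, Mg) for 10 min at room temperature, stopped by ice-cold saline washes. Cells dissolved in 0.1 M NaOH and scintillation counted. Reported relative to 1 µM insulin set at 1.0.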

For test [4], the system named is 3T3-L1. The experiment in a line: In vitro fold stimulation of glucose transporter protein in 3T3-L1 adipocytes at a concentration of 10 uM. The class given is functional, Mus musculus. A digest of the protocol:
as §2

Test [5] deals with Mus musculus. The experiment in a line: In vivo percent glucose normalization in mice at a concentration of 25 mg/kg. Type of test: functional. A digest of the protocol: as §1
Test [6] can be described thus: In vitro stimulation of 2-Deoxyglucose uptake in L6 myocytes from rat skeletal myoblasts at a concentration of 3 uM. The class given is functional. Put shortly: as §3
In test [7] the test system is Mus musculus. The experiment in a line: Compound was evaluated for in vivo for % glucose normalization in mice at a concentration of 5 mg/kg. The class given is functional. Put shortly:
as §1

Test [8] can be described thus: In vitro stimulation of 2-Deoxyglucose uptake in L6 myocytes from rat skeletal myoblasts at a concentration of 10 uM. Type of test: functional. A digest of the protocol:
as §3

Test [9] has as its system Mus musculus. The experiment in a line: Compound was evaluated for in vivo for % glucose normalization in mice at a concentration of 2.5 mg/kg. The class given is functional. Put shortly:
as §1

From ChEMBL document CHEMBL1125908, “Substituted dihydrobenzopyran and dihydrobenzofuran thiazolidine-2,4-diones as hypoglycemic agents” (1991) come the findings set out here.

The structures appear in SMILES notation.

Turning to `COc1ccc(CC2CCc3cc(CC4SC(=O)NC4=O)ccc3O2)cc1` (configuration not stated), the Glucose normalisation with Mus musculus [1] came out at 68%; in the test on Mus musculus [5], 85%; with Mus musculus [7], 10%. Also, the GT fold stimulation is recorded as 1.21 in the test on 3T3-L1 [2] and 1.08 with 3T3-L1 [4]. Also, the 2-DG uptake stimulation worked out at 0.69 in [3], 0.92 in test [6] and 1.15 in [8].
In the case of `O=C1NC(=O)C(Cc2ccc3c(c2)CC(c2ccccc2)O3)S1` (configuration not stated), the Glucose normalisation in the test with Mus musculus [1] is 6%; with Mus musculus [5] it was 85%. The values for the GT fold stimulation with 3T3-L1 [2] and with 3T3-L1 [4] were 1.42 and 1.14, respectively. Further, the 2-DG uptake stimulation in test [3] is 1.3; in test [6], 0.76; in test [8] it was 0.99.
`O=C1NC(=O)C(Cc2ccc3c(c2)CC(CC2CCCCC2)O3)S1` (configuration not stated): the GT fold stimulation in the test on 3T3-L1 [2] amounted to 1.41; in the test on 3T3-L1 [4], 1.14. In addition, the 2-DG uptake stimulation in test [3] amounted to 1.71; in [6] it was 0.88; in [8], 1.39. For the same molecule, the Glucose normalisation in the test with Mus musculus [5] is 19%.
Turning to `O=C1NC(=O)C(Cc2ccc3c(c2)CCC2(CCCCCC2)O3)S1` (configuration not stated), the GT fold stimulation with 3T3-L1 [2] came out at 1.12; with 3T3-L1 [4], 0.94. The 2-DG uptake stimulation in test [3] is 0.43; in test [6], 1.32; in [8], 0.99. The same molecule registered a Glucose normalisation in the test on Mus musculus [5] of 0%.
Consider `O=C1NC(=O)C(Cc2ccc3c(c2)CCC(Cc2ccccc2)(Cc2ccccc2)O3)S1` (configuration not stated), for which the GT fold stimulation is reported as 1.23 in the test on 3T3-L1 [2] and 1.03 in the test with 3T3-L1 [4]. The 2-DG uptake stimulation in [3] amounted to 0.44; in test [6], 0.73; in test [8], 0.86. In the test with Mus musculus [5], the Glucose normalisation was determined as 12%.
Turning to `O=C1NC(=O)C(Cc2ccc3c(c2)CCC(Cc2ccccn2)O3)S1` (configuration not stated), the Glucose normalisation is on record as 49% in the test with Mus musculus [1] and 74% in the test on Mus musculus [5]. The GT fold stimulation in the test on 3T3-L1 [2] turned out to be 1.42; in the test with 3T3-L1 [4], 1.48. Moreover, the 2-DG uptake stimulation in [3] amounted to 0.96; in test [6], 0.76; in test [8] it was 0.96.
For the molecule `O=C1NC(=O)C(Cc2ccc3c(c2)CC(C2CCCCC2)O3)S1` (configuration not stated), the GT fold stimulation with 3T3-L1 [2] is recorded as 1.42; in the test with 3T3-L1 [4], 1.25. For the same molecule, the results for the 2-DG uptake stimulation in [3], in [6] and in test [8] were 1.66, 1.1 and 1.85, respectively. Besides, the Glucose normalisation in the test on Mus musculus [5] was 23%.
`CCC1(CC)CCc2cc(CC3SC(=O)NC3=O)ccc2O1` (configuration not stated): the GT fold stimulation in the test with 3T3-L1 [2] came out at 1.21; in the test on 3T3-L1 [4], 1.08. Besides, the 2-DG uptake stimulation in [3] came out at 1.38; in test [6], 1.01; in test [8] it was 1.33. In the test with Mus musculus [5], the Glucose normalisation was found to be 24%.
Turning to `O=C1NC(=O)C(Cc2ccc3c(c2)CC(Cc2ccccc2)O3)S1` (configuration not stated), the Glucose normalisation with Mus musculus [1] is given as 95%; in the test with Mus musculus [5], 100%; with Mus musculus [7], 65%; in the test on Mus musculus [9], 0%. Also, the GT fold stimulation in the test with 3T3-L1 [2] is recorded as 1.51; in the test with 3T3-L1 [4], 1.34. The 2-DG uptake stimulation in test [3] was determined as 1.51; in test [6], 0.91; in test [8] it was 1.11.
Consider `O=C1NC(=O)C(Cc2ccc3c(c2)CCC2(CCCCC2)O3)S1` (configuration not stated), for which the GT fold stimulation in the test with 3T3-L1 [2] came out at 1.2; in the test on 3T3-L1 [4] it was 0.97. Also, the 2-DG uptake stimulation in test [3] is reported as 1.22; in test [6], 0.97; in [8], 1.52. The Glucose normalisation in the test with Mus musculus [5] amounted to 35%.
Regarding `CC1(COc2ccc(CC3SC(=O)NC3=O)cc2)CCCCC1` (configuration not stated) [CIGLITAZONE], the Glucose normalisation in the test on Mus musculus [1] is given as 52%; with Mus musculus [5] it was 84%. Further, the GT fold stimulation with 3T3-L1 [2] is on record as 1.51; in the test on 3T3-L1 [4], 1.49. Also, the results for the 2-DG uptake stimulation in test [3], in [6] and in [8] were 0.68, 0.82 and 1.02, respectively.
For the molecule `O=C1NC(=O)C(Cc2ccc3c(c2)CCC(C2CCCCC2)O3)S1` (configuration not stated), the Glucose normalisation with Mus musculus [1] is 75%; in the test with Mus musculus [5], 69%; with Mus musculus [7] it was 65%; in the test on Mus musculus [9], 5%. Besides, the values for the GT fold stimulation with 3T3-L1 [2] and in the test on 3T3-L1 [4] were 1.23 and 1.03, respectively. The 2-DG uptake stimulation is 2.23 in test [3], 1.28 in [6] and 2.08 in test [8].
As to `CC1(C2Cc3cc(CC4SC(=O)NC4=O)ccc3O2)CCCCC1` (configuration not stated), the Glucose normalisation is recorded as 33% in the test with Mus musculus [1] and 80% in the test on Mus musculus [5]. Further, the GT fold stimulation is 1.22 in the test with 3T3-L1 [2] and 1.11 in the test on 3T3-L1 [4]. Moreover, the values for the 2-DG uptake stimulation in test [3], in test [6] and in [8] were 1.67, 0.8 and 0.93, respectively.
Turning to `O=C1NC(=O)C(Cc2ccc3c(c2)CCC(c2ccccc2)O3)S1` (configuration not stated), the Glucose normalisation with Mus musculus [1] stood at 0%; in the test on Mus musculus [5] it was 70%. Also, the GT fold stimulation in the test on 3T3-L1 [2] turned out to be 1.37; in the test on 3T3-L1 [4], 1.05. Besides, the 2-DG uptake stimulation in test [3] was found to be 1.15; in test [6], 0.78; in [8] it was 0.95.
For the molecule `O=C1NC(=O)C(Cc2ccc3c(c2)C(Cc2ccccc2)CO3)S1` (configuration not stated), the GT fold stimulation amounted to 1.31 with 3T3-L1 [2] and 1.09 in the test on 3T3-L1 [4]. The 2-DG uptake stimulation in test [3] amounted to 1.4; in test [6], 0.85; in [8], 1.25. Further, in the test with Mus musculus [5], the Glucose normalisation amounted to 0%.
Turning to `O=C1NC(=O)C(Cc2ccc3c(c2)CCC2(CCCC2)O3)S1` (configuration not stated), the Glucose normalisation is recorded as 64% with Mus musculus [1], 52% in the test on Mus musculus [5], 50% in the test with Mus musculus [7] and 0% in the test on Mus musculus [9]. Moreover, the GT fold stimulation with 3T3-L1 [2] is reported as 1.1; in the test with 3T3-L1 [4] it was 0.95. In addition, the 2-DG uptake stimulation came to 1.18 in [3], 0.79 in [6] and 1.06 in test [8].
`O=C1NC(=O)C(Cc2ccc3c(c2)CC[C@@H](Cc2ccccc2)O3)S1` (some centres not stated): the Glucose normalisation worked out at 47% with Mus musculus [1], 73% in the test on Mus musculus [5] and 41% in the test on Mus musculus [7]. In addition, the GT fold stimulation with 3T3-L1 [2] was 1.17; with 3T3-L1 [4], 1.13. Also, the values for the 2-DG uptake stimulation in test [3], in [6] and in [8] were 1.23, 0.77 and 0.9, respectively.
For the molecule `O=C1NC(=O)C(Cc2ccc3c(c2)CC2(CCCCC2)O3)S1` (configuration not stated), the GT fold stimulation in the test with 3T3-L1 [2] worked out at 1.36; in the test on 3T3-L1 [4], 1.15. Moreover, the 2-DG uptake stimulation in test [3] is reported as 1.62; in [6], 0.85; in test [8] it was 1.28. The molecule further showed a Glucose normalisation with Mus musculus [5] of 56%.
Consider `O=C1NC(=O)C(Cc2ccc3c(c2)CCC(CC2CCCCC2)O3)S1` (configuration not stated), for which the GT fold stimulation with 3T3-L1 [2] was 1.28; in the test with 3T3-L1 [4], 1.02. The values for the 2-DG uptake stimulation in test [3], in test [6] and in test [8] were 0.68, 1.14 and 1.55, respectively. The same molecule came in with a Glucose normalisation with Mus musculus [5] of 7%.
As to `O=C1NC(=O)C(Cc2ccc3c(c2)CC2(CCCCC2)CO3)S1` (configuration not stated), the Glucose normalisation in the test with Mus musculus [1] was 6%; with Mus musculus [5], 68%. Also, the GT fold stimulation in the test with 3T3-L1 [2] stood at 1.23; in the test on 3T3-L1 [4] it was 0.8. The results for the 2-DG uptake stimulation in test [3], in [6] and in test [8] were 1.38, 1.15 and 1.27, respectively.
Take `O=C1NC(=O)C(Cc2ccc3c(c2)C(c2ccccc2)CO3)S1` (configuration not stated): the results for the GT fold stimulation with 3T3-L1 [2] and with 3T3-L1 [4] were 1.19 and 1.13, respectively. In addition, the 2-DG uptake stimulation in [3] was found to be 1.42; in [6] it was 1.05; in [8], 1.24. In the test on Mus musculus [5], this molecule had a Glucose normalisation of 32%.
On to `O=C1NC(=O)C(Cc2ccc3c(c2)CCC(Cc2ccc(O)cc2)O3)S1` (configuration not stated), for which the Glucose normalisation was 55% with Mus musculus [1] and 100% in the test with Mus musculus [5]. Besides, the GT fold stimulation with 3T3-L1 [2] is recorded as 1.34; in the test on 3T3-L1 [4], 1.25. Further, the 2-DG uptake stimulation in test [3] is recorded as 1.03; in [6], 1.04; in [8], 1.24.
